Only some compounds are listed: those with a hit (about 3.9% of all), similar ones and a draw of the others.
HSP90 refold inh: HSP90 inhibitors, primary screen, cell lysate, luminescence; Rabbit reticulocyte lysate, luciferase refolding luminescence, 3 h; Heat shock protein HSP 90 (rabbit reticulocyte lysate; luciferase refolding); 290,000 tested, 0.91% active; inhibition, % at 5.6 µM;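 active means inhibition above the screen-wide mean plus 3 SD, computed separately per campaign, cut at about 16% in these data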;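 further: inhibitors lower the luminescence because luciferase stays unfolded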
HSF1 inhib: HSF1 inhibitors in luciferase reporter cells, primary screen, cell-based, NIH3T3, luminescence. activity change, negative = inhibition, % at 7.5 µM (by protocol). 300,000 tested, 0.77% active. NIH3T3-HGL HSE-luciferase, MG132-induced, luminescence 8 h; stronger effect = lower value;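 active means more than half of replicate wells show activity change below -50%, luminescence cut by over half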;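 further: luciferase reports HSF-1 transcriptional activity via heat shock element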
FID counter: compounds displacing fluorescent DNA intercalator, primary screen, artefact control for HCV NS3 helicase inhibitor project, biochemical, FID fluorescence; inhibition, % at 7.9 µM; DNA fluorescent intercalator displacement; 290,000 tested, 0.17% active; in the data active means inhibition above about 37%;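 further: higher means more ethidium bromide displaced from hairpin DNA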
core dimer inh: inhibitors of HCV core protein dimerization, primary screen, biochemical, TR-FRET, high-throughput | TR-FRET GST/Flag-core106 dimerization, 1536-well | inhibition, % at 5 µM | 300,000 tested, 0.33% active | AID 1899, 2009;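 active means inhibition above the mean of all tested compounds plus 3 SD, set per screening campaign, cut at about 45% in these data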
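Material: Tagged HCV core106 pair (GST and Flag) | Amount: GST-core106 13.5 nM, Flag-core106 17 nM | Medium: KF-containing HEPES buffer, pH 7.45, DTT, CHAPS, BSA | Reagent: Eu donor and XL665 acceptor anti-tag antibodies | Schedule: 4 h at 22.5 °C | Technique: Time-resolved FRET, ex 340 nm, em 617 and 671 nm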
HSF1 activator: HSF-1 activators, primary screen, NIH3T3-HGL cells, MG132 stress, luminescence, single point | NIH3T3-HGL HSF-1 luciferase reporter, 8 h; 100% = twice DMSO control signal | activation, % at 9 µM | 300,000 tested, 1.7% active | AID 504408, 2011;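 active means mean replicate activation of at least 50% with a set share of replicates each reaching 50%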
NS3 helicase inh: inhibitors of HCV NS3 helicase, primary screen, biochemical, Cy5 molecular beacon fluorescence | NS3 helicase DNA unwinding | inhibition, % at 10.9 µM | 290,000 tested, 0.56% active | AID 1800, 2009;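 active means inhibition above the mean of all tested compounds plus 3 SD, set per campaign, cut at about 35% in these data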
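Control set: DMSO versus 110 µM thioflavine S; Material: NS3 helicase fragment of HCV; Measured by: Cy5 fluorescence at 0 and 60 min, beacon hairpin quenching; Read-out basis: percent inhibition from t60/t0 fluorescence ratio; Times: reaction time 60 min, 25 °C; Repeats: single replicate; Compound dosing: single dose, 10.9 µM nominal final, DMSO 0.8% final.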
Of the large screens only hits and unclear results are named; the others gave an inactive call.

C=CCN1C(=O)C(Cc2ccc(OC)cc2)S/C1=N/N=C/c1ccco1 (stereo unspecified)	HSF1 inhib -57.4
COC(=O)c1cc(=O)n(Cc2cccs2)c(=Nc2ccc(F)cc2)s1	HSF1 activator 52
CCCc1nn2c(=O)cc(CSCC(=O)Nc3ccc(C)cc3)nc2s1	none
Cc1ccc(NC(=O)CCn2nnc3ccccc32)cc1	none
CCNC(=O)CNC(=O)c1nn(Cc2ccccc2)c(=O)c2ccccc12	HSF1 inhib -71
CC1CCN(CCCNC(=O)CN2C(=O)CSc3ccc(S(=O)(=O)N4CCOCC4)cc32)CC1	none
COc1ccc(CCNC(=O)CSc2nncs2)cc1	none
NC(=O)c1ccc(Oc2ccc(C(N)=O)cc2)cc1	none
C=CCc1c(C)nc2ccc(C(=O)OCC)cc2c1Cl	none
CN(C)S(=O)(=O)c1ccc(C(=O)Nc2nnc(SCC(=O)NCC3CCCO3)s2)cc1 (stereo unspecified)	none
COc1ccc(NC(=O)C2CC2)cc1-n1cnnn1	HSF1 inhib -71.8
Cc1ccc(C(=O)c2cc3ccccc3o2)cc1[N+](=O)[O-]	HSF1 activator 64.4
CCNC(=S)N/N=C/c1ccc(-c2ccccc2)o1	HSF1 activator 81
O=C(O)c1sccc1SCc1ccc(Cl)cc1Cl	none
CN(CC(=O)Nc1sccc1C#N)C1CCCCC1	core dimer inh 51
Cc1ccccc1C(=O)NCC(=O)O	none
CC(C)(C)Cc1nnc(NS(=O)(=O)c2ccc(F)cc2)s1	HSF1 inhib -53
COC(=O)c1ccc(CNC(=O)COC(=O)COc2ccc(OC)cc2)cc1	HSF1 inhib -67.6
CC(Oc1ccc(Cl)cc1Cl)c1nc(-c2ccc(NC(=O)c3cccnc3)cc2)no1 (stereo unspecified)	none
Cc1onc(-c2ccccc2Cl)c1C(=O)NCC1CCCO1 (stereo unspecified)	none
O=C(NCCN1CCCCC1)Nc1ccccc1Cl	HSF1 inhib -82.6
COc1ccc(N2CCN(CC(O)COCCOc3ccc(Br)cc3)CC2)cc1 (stereo unspecified)	HSF1 inhib -65.7
CCOc1ccc2nc(SCC(=O)NC(=O)NCc3ccco3)sc2c1	none
CC(C)(C)c1cc(S(=O)(=O)CCc2ccncc2)cc(C(C)(C)C)c1F	none
c1ccc(-c2ccc(-n3ccnc3)cc2)cc1	HSF1 activator 72
COc1ccc(Cl)cc1NC(=O)c1cc(-c2ccco2)on1	core dimer inh 63
CC(C)n1cc(CN2CCC(Oc3ccc(C(=O)N4CCCCC4)cc3)CC2)cn1	none (no result: core dimer inh)
CCCC(C(=O)NCCC(C)C)N(Cc1ccc(F)cc1)C(=O)c1snc(C(N)=O)c1N (stereo unspecified)	none
COc1ccccc1NCCC(=O)OCC(=O)NCc1ccco1	core dimer inh 58.2
Fc1ccc(NC(=S)N2CCCc3ccccc32)cc1	none
CCOc1ccc(NC(=O)c2ccccc2O)cc1	HSF1 activator 102
CCOC(=O)C[C@H]1c2cc(C(F)(F)F)ccc2S(=O)(=O)N1C(C)C	none (no result: HSP90 refold inh, FID counter, NS3 helicase inh)
Cc1cc(C)cc(NC(=O)CSc2nnc(CNC(=O)c3ccco3)o2)c1	none
CCn1ncc(/C=C/C(=O)c2ccccc2)c1C	HSF1 activator 52.9
COC(=O)[C@@H]1C[C@]2(OC(=O)c3ccccc3)C=CC(=O)C[C@@H]2N1C(=O)OCc1ccccc1	HSF1 activator 73
COCCCNC(=O)CCn1c(=O)c2ccccc2n(CC(=O)Nc2cc(Cl)ccc2C)c1=O	HSF1 activator 83
